Results as given in ChEMBL document CHEMBL3992564, “Design and synthesis of novel, potent and selective hypoxanthine analogs as adenosine A1 receptor antagonists and their biological evaluation” (Bioorg Med Chem, 2017).
Values after ≈ are worked out from the molar mass of the structure shown.

Tests used:
[1] = Thermodynamic solubility of the compound in pH 4 solution; format: physicochemical; conditions: read-out: Therm_solubility
[2] = Elimination half life in Wistar rat at 3 mg/kg, iv by LC-Ms/MS analysis; format: ADME, organism-based; conditions: in vivo, read-out: beta t1/2 (converted)
In short: (§1)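 Male Wistar rats (230 ± 15 g), fasted overnight with water available. IV dose of 3 mg/kg given by tail vein as a solution (0.6 mg/mL, 5 mL/kg). PO dose of 5 mg/kg given by gavage as a suspension. Blood was collected into K2EDTA at 0.008 (IV only) to 24 h and plasma was spun off. Samples were precipitated with acetonitrile and run on LC/MS/MS. Parameters came from non-compartmental analysis of individual animals, mean of n = 4.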

[3] = Thermodynamic solubility of the compound in pH 2 solution; format: physicochemical; conditions: read-out: Therm_solubility
[4] = biological target: T1, Adenosine receptor A1 (Homo sapiens, UniProt P30542); assay: Displacement of [3H]DPCPX from human adenosine A1 receptor expressed in HEK293 cell membranes after 90 mins
T1 sequence (P30542 whole entry): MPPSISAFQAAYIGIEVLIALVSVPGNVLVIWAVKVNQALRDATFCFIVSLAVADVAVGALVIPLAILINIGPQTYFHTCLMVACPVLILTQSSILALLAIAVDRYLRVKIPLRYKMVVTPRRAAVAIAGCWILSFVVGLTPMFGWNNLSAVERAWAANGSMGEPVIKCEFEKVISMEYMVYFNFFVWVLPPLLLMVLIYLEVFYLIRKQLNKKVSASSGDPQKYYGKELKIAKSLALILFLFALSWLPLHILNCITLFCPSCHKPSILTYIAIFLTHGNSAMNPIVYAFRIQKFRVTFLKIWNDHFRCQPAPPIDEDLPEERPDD

[5] = Metabolic stability in rat liver microsomes assessed as parent compound remaining measured after 30 mins in presence of NADPH; format: ADME, microsome; conditions: read-out: Stability
[6] = biological target: T1, Adenosine receptor A1; assay: Antagonist activity at human adenosine A1 receptor expressed in HEK293 cells assessed as reduction in CPA-mediated inhibition of forskolin-stimulated cAMP level preincubated for 15 mins followed by CPA treatment for 15 mins and subsequent addition of forskolin measured after 30 mins by HTRF assay; format: functional, cell-based
[7] = Thermodynamic solubility of the compound in pH 7.4 solution; format: physicochemical; conditions: read-out: Therm_solubility
[8] = biological target: Adenosine receptor A2a (Homo sapiens, UniProt P29274); assay: Displacement of [3H]ZM241385 from human adenosine A2A receptor expressed in HEK293 cell membranes after 90 mins
Chain of Adenosine receptor A2a (P29274 whole entry): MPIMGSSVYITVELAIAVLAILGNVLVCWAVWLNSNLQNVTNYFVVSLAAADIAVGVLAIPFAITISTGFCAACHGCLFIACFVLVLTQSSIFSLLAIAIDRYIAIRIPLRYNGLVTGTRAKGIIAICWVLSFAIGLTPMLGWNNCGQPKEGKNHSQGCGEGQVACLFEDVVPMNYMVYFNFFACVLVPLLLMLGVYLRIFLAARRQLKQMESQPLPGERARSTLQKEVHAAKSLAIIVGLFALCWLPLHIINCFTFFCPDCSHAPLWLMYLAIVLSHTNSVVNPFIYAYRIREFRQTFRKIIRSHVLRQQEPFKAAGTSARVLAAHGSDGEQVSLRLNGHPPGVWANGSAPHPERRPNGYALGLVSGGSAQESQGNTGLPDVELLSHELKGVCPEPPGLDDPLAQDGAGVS
In short: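 Membranes from HEK-293 cells stably transfected with human receptor, pre-treated with adenosine deaminase. Radioligands: 1 nM [3H]DPCPX (A1), 1 nM [3H]ZM241385 (A2A), 1.6 nM [3H]MRS-1754 (A2B), 2 nM [3H]HEMADO (A3). Buffers: Tris pH 7.4 (A1, A2A, A3) or pH 6.5 (A2B), with ADA. Incubated 90 min at room temperature, then filtered. Nonspecific binding defined with 100 µM NECA. Ki from 8 concentrations run in triplicate.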

[9] = Clearance in Wistar rat at 3 mg/kg, iv by LC-Ms/MS analysis; format: ADME, organism-based; conditions: in vivo; in short: as §1
[10] = AUC (0 to t) in Wistar rat at 3 mg/kg, iv by LC-Ms/MS analysis; format: ADME, organism-based; conditions: in vivo; in short: as §1
[11] = Protein binding in rat plasma at 5 uM; format: ADME, cell-free; conditions: read-out: PPB (converted)
[12] = tested on: Liver; assay: Metabolic stability in rat liver microsomes assessed as metabolic rate measured after 30 mins in presence of NADPH; format: ADME, microsome; conditions: 0.5 h
[13] = tested on: Liver; assay: Metabolic stability in human liver microsomes assessed as metabolic rate measured after 30 mins in presence of NADPH; format: ADME, microsome; conditions: 0.5 h
[14] = biological target: CYP3A4 (Homo sapiens, UniProt P08684); assay: Inhibition of CYP3A4 (unknown origin) at 5 uM relative to control; format: ADME
Chain of CYP3A4 (P08684 whole entry): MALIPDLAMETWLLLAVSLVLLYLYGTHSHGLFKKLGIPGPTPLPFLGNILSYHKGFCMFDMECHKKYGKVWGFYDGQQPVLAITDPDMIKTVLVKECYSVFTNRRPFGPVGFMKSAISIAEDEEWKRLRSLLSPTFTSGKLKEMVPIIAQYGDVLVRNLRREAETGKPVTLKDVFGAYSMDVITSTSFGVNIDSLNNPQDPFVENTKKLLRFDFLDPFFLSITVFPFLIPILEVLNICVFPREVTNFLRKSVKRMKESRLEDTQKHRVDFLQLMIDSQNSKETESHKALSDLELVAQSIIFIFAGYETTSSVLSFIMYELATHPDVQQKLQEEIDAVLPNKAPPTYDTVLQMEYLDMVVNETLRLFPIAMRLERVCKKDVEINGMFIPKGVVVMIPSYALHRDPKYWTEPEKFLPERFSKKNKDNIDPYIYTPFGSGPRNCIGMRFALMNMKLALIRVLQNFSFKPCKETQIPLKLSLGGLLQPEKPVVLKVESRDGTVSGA

[15] = biological target: T2, CYP1A2 (Homo sapiens, UniProt P05177); assay: Inhibition of CYP1A2 (unknown origin) at 5 uM relative to control; format: ADME
T2 sequence (P05177 whole entry): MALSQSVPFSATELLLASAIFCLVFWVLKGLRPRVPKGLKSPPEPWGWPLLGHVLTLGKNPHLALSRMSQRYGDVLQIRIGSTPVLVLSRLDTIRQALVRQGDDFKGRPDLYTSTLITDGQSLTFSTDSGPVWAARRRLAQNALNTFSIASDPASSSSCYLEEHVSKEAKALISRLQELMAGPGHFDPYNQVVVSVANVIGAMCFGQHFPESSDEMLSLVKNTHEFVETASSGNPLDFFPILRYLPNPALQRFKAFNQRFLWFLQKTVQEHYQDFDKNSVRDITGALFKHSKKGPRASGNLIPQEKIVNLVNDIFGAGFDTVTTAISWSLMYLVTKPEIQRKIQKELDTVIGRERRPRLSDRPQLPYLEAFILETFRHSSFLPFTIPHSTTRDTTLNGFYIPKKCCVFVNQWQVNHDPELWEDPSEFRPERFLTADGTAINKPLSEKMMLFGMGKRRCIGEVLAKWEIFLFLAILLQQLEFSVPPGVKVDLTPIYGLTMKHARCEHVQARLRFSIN

[16] = Metabolic stability in human liver microsomes assessed as parent compound remaining measured after 30 mins in presence of NADPH; format: ADME, microsome; conditions: read-out: Stability
[17] = biological target: CYP2D6 (Homo sapiens, UniProt P10635); assay: Inhibition of CYP2D6 (unknown origin) at 5 uM relative to control; format: ADME
Chain of CYP2D6 (P10635 whole entry): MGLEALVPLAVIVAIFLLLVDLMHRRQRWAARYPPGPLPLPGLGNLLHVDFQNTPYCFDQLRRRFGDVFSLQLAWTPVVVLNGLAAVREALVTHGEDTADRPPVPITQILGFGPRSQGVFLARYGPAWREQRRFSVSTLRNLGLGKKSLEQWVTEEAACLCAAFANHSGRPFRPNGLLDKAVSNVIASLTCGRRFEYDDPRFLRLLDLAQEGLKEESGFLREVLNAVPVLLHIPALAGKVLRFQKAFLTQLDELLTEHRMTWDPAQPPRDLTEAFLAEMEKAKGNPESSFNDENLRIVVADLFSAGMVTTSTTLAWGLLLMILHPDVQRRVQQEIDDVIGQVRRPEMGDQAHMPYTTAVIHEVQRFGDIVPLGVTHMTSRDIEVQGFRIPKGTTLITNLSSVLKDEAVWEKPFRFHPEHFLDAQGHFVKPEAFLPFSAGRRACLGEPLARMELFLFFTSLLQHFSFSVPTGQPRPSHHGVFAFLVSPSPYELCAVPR

[18] = Volume of distribution at steady state in Wistar rat at 3 mg/kg, iv by LC-Ms/MS analysis; format: ADME, organism-based; conditions: in vivo, read-out: Vdss
In short: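 Male Wistar rats (230 ± 15 g), fasted overnight with water available. IV dosing at 3 mg/kg by tail vein as solution (0.6 mg/mL, 5 mL/kg). PO dosing at 5 mg/kg by oral gavage. Serial blood sampling into K2EDTA from 0.008 (IV only) to 24 h. Plasma precipitated with acetonitrile containing internal standard and analysed by LC/MS/MS. Non-compartmental parameters calculated per animal; values are means of n = 4.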

| solubility thermodynamic [1] [µM] | half-life [2] [min] | solubility thermodynamic [3] [µM] | Ki [4] [nM] | remaining at 0.5 h [5] [%] | Ki [6] [nM] | solubility thermodynamic [7] [µM] | Ki [8] [nM] | clearance [9] [mL/min/kg] | AUC(0-t) [10] [µM·h] | fraction unbound at 5 µM [11] | Drug metabolism [12] [nmol/min/mg] | Drug metabolism [13] [nmol/min/mg] | inhibition at 5 µM [14] [%] | inhibition at 5 µM [15] [%] | remaining at 0.5 h [16] [%] | inhibition at 5 µM [17] [%] | Vd [18] [L/kg] | Compound |
| --- | --- | --- | --- | --- | --- | --- | --- | --- | --- | --- | --- | --- | --- | --- | --- | --- | --- | --- |
| 63 (≈ 22.2 µg/mL) | 29.4 | 614 (≈ 216 µg/mL) | 16 | 82 | 15 | 54 (≈ 19 µg/mL) | ≥ 10000 | 39.2 | 3.53 | 0.05 | 0.05 | 0.03 | 5 | 0 | 97 | 1 | 1.2 | CCCn1c(-c2cccc(OC)c2)nc2nc(C3CCCC3)[nH]c2c1=O |
| 43 (≈ 15.2 µg/mL) | 30 | 2150 (≈ 761 µg/mL) | 6.6 | 78 | 0.28 | 38 (≈ 13.4 µg/mL) | 2000 | 55 | 2.7 | 0.23 | 0.07 | 0.06 | 0 | 0 | 79 | 0 | 2 | CCCn1c(Oc2cccnc2C)nc2nc(C3CCCC3)[nH]c2c1=O |
| 23 (≈ 8.61 µg/mL) | 124 | 77 (≈ 28.8 µg/mL) | 23 | 75 | 13 | 17 (≈ 6.36 µg/mL) | > 10000 | 13.6 | 10.2 | 0.01 | 0.08 | 0.05 | 34 | 7 | 82 | 10 | 1.73 | CCCn1c(Oc2ccc(F)c(F)c2)nc2nc(C3CCCC3)[nH]c2c1=O |
